Results from ChEMBL document CHEMBL1143736, “Synthesis and antimycobacterial activity of 4-(5-substituted-1,3,4-oxadiazol-2-yl)pyridines” (Bioorg Med Chem, 2007).
In brackets after ≈: the same amount, converted by molar mass.

Experiments:
Assay type in all cases: functional
[1] = tested on: Mycobacterium tuberculosis; experiment: Antimycobacterial activity against streptomycin, isoniazid, rifampicin, pyrazinamide-resistant Mycobacterium tuberculosis CIBIN 234 isolates
Summary of the method: (§1)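 Modified microplate Alamar Blue assay (MABA). Inoculum came from a log-phase culture matched to McFarland 1, diluted 1:50 in Middlebrook 7H9 to 6 × 10^6 CFU/mL, and prepared just before inoculation.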

[2] = tested on: Mycobacterium tuberculosis; experiment: Antimycobacterial activity against streptomycin and isoniazid-resistant Mycobacterium tuberculosis CIBIN 675 isolates; summary of the method: as §1
[3] = tested on: Mycobacterium tuberculosis; experiment: Antimycobacterial activity against streptomycin, isoniazid, ethambutol-resistant Mycobacterium tuberculosis CIBIN 112 isolates; summary of the method: as §1

With `FC(F)(F)c1nnc(-c2ccncc2)o1` the MIC [1] was 37.2 µM (≈ 8.01 µg/mL), the MIC [2] was 37.2 µM and the MIC [3] was 37.2 µM (≈ 8.01 µg/mL).
Compound `c1cc(-c2nnc(-c3ccncc3)o2)ccn1` has an MIC [1] of 35.7 µM (≈ 8.01 µg/mL), an MIC [2] of 35.7 µM and an MIC [3] of 35.7 µM (≈ 8.01 µg/mL).
Work on `O=[N+]([O-])c1ccc(-c2nnc(-c3ccncc3)o2)cc1` yielded an MIC [1] of 29.9 µM (≈ 8.01 µg/mL), an MIC [2] of 29.9 µM and an MIC [3] of 29.9 µM (≈ 8.01 µg/mL).
`O=[N+]([O-])c1cc(-c2nnc(-c3ccncc3)o2)cc([N+](=O)[O-])c1` showed an MIC [1] of 25.5 µM (≈ 8 µg/mL), an MIC [2] of 25.5 µM and an MIC [3] of 12.8 µM (≈ 4 µg/mL).
With `CO[C@H]1/C=C/O[C@@]2(C)Oc3c(C)c(O)c4c(O)c(c(/C=N/N5CCN(C)CC5)c(O)c4c3C2=O)NC(=O)/C(C)=C\C=C\[C@H](C)[C@H](O)[C@@H](C)[C@@H](O)[C@@H](C)[C@H](OC(C)=O)[C@@H]1C` [RIFAMPIN] the MIC [1] was 122 µM (≈ 100 µg/mL), the MIC [2] was 0.94 µM and the MIC [3] was 3.79 µM (≈ 3.12 µg/mL).
Compound `Cc1nnc(-c2ccncc2)o1` has an MIC [1] of 49.7 µM (≈ 8.01 µg/mL), an MIC [2] of 49.7 µM and an MIC [3] of 49.7 µM (≈ 8.01 µg/mL).
Work on `CC[C@@H](CO)NCCN[C@@H](CC)CO` [ETHAMBUTOL] yielded an MIC [3] of 78.3 µM (≈ 16 µg/mL).
`CN[C@@H]1[C@H](O[C@H]2[C@H](O[C@H]3[C@H](O)[C@@H](O)[C@H](N=C(N)N)[C@@H](O)[C@@H]3N=C(N)N)O[C@@H](C)[C@]2(O)C=O)O[C@@H](CO)[C@H](O)[C@H]1O` (stereo in doubt) [STREPTOMYCIN] was tested, and the MIC [1] was 55 µM (≈ 32 µg/mL), the MIC [2] was 6.87 µM and the MIC [3] was 55 µM (≈ 32 µg/mL).
With `NNC(=O)c1ccncc1` [ISONIAZID] the MIC [1] was 58.4 µM (≈ 8.01 µg/mL), the MIC [2] was 29.2 µM and the MIC [3] was 29.2 µM (≈ 4 µg/mL).
`CCCCCCCCCCCCCCCCCc1nnc(-c2ccncc2)o1` gave an MIC [1] of 20.8 µM (≈ 8 µg/mL), an MIC [2] of 10.4 µM and an MIC [3] of 2.59 µM (≈ 0.999 µg/mL).
In the case of `CCCCCCCCCCCCCCCc1nnc(-c2ccncc2)o1`, the MIC [1] was 22.4 µM (≈ 8 µg/mL), the MIC [2] was 11.2 µM and the MIC [3] was 2.8 µM (≈ 1 µg/mL).
In the case of `COc1cc(-c2nnc(-c3ccncc3)o2)cc(OC)c1OC`, the MIC [1] was 28.2 µM (≈ 8.85 µg/mL), the MIC [2] was 28.2 µM and the MIC [3] was 14.1 µM (≈ 4.42 µg/mL).
`ClCc1nnc(-c2ccncc2)o1` was tested, and the MIC [1] was 41 µM (≈ 8.03 µg/mL), the MIC [2] was 41 µM and the MIC [3] was 41 µM (≈ 8.03 µg/mL).
For `O=[N+]([O-])c1ccccc1-c1nnc(-c2ccncc2)o1`, the MIC [1] was 29.9 µM (≈ 8.01 µg/mL), the MIC [2] was 29.9 µM and the MIC [3] was 29.9 µM (≈ 8.01 µg/mL).
`CN(C)c1ccc(-c2nnc(-c3ccncc3)o2)cc1` showed an MIC [1] of 30 µM (≈ 8 µg/mL), an MIC [2] of 30 µM and an MIC [3] of 30 µM (≈ 8 µg/mL).
In the case of `c1ccc(-c2nnc(-c3ccncc3)o2)cc1`, the MIC [1] was 35.9 µM (≈ 8.01 µg/mL), the MIC [2] was 35.9 µg/mL and the MIC [3] was 35.9 µM (≈ 8.01 µg/mL).
